Calls of active or inactive are those of the source. No cut-off for these calls is given here.
Tests used:
KB [1] = assay: Cytotoxicity against human KB/HeLa cells overexpressing FKBP51 assessed as induction of cell death by measuring hypodiploid cells at 20 uM incubated for 72 hrs by propidium iodide based flow cytometry analysis (reference value: 4.7%); format: functional
[2] = target: T1, Peptidyl-prolyl cis-trans isomerase FKBP4 (Homo sapiens, UniProt Q02790); assay: Inhibition of human full length N-terminal His-tagged/C-terminal FLAG tagged FKBP52 expressed in Escherichia coli BL21 (DE3) cells incubated for 30 mins by competitive fluorescence polarization assay; settings: 0.5 h
T1 sequence (Q02790 whole entry): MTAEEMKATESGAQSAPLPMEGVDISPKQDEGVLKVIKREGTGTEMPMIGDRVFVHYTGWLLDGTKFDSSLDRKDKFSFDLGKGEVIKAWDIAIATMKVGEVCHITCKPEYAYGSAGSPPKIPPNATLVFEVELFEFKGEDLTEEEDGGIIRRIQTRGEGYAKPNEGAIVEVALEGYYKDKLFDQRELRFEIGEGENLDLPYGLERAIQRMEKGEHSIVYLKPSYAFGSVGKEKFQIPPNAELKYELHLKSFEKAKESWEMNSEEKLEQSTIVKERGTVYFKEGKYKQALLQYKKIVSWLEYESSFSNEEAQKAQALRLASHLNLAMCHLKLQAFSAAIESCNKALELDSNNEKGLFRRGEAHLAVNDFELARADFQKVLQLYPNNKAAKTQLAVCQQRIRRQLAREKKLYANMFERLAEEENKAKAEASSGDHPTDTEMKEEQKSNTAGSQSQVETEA

KB [3] = assay: Induction of apoptosis in human KB/HeLa cells overexpressing FKBP51 assessed as late apoptotic cells at 12 uM incubated for 40 hrs by AnnexinV-FITC and propidium iodide staining based flow cytometry analysis (reference value: 3.4%); format: functional
[4] = target: T2, Peptidyl-prolyl cis-trans isomerase FKBP5 (Homo sapiens, UniProt Q13451); assay: Inhibition of human full length N-terminal His-tagged/C-terminal FLAG tagged FKBP51 expressed in Escherichia coli BL21 (DE3) cells incubated for 30 mins by competitive fluorescence polarization assay
T2 sequence (Q13451 whole entry): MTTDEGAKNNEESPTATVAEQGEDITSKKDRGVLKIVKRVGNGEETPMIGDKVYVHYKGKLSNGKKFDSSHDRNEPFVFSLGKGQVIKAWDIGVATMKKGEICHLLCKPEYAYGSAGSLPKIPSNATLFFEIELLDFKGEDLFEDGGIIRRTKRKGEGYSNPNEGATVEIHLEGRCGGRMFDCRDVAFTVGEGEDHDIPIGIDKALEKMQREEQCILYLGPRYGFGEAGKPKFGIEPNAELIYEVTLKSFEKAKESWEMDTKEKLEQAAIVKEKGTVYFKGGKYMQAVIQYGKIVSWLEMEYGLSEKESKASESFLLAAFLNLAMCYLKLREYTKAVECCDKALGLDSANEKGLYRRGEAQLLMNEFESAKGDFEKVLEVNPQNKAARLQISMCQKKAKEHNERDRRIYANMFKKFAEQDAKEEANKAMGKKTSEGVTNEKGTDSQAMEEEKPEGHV

KB [5] = assay: Cytotoxicity against human KB/HeLa cells overexpressing FKBP51 assessed as induction of cell death by measuring hypodiploid cells at 6 uM incubated for 72 hrs by propidium iodide based flow cytometry analysis (reference value: 4.7%); format: functional
KB [6] = assay: Induction of apoptosis in human KB/HeLa cells overexpressing FKBP51 assessed as viable cells at 12 uM incubated for 40 hrs by AnnexinV-FITC and propidium iodide staining based flow cytometry analysis (reference value: 87.7%); format: functional; settings: read-out: Activity
KB [7] = assay: Induction of apoptosis in human KB/HeLa cells overexpressing FKBP51 assessed as early apoptotic cells at 25 uM incubated for 40 hrs by AnnexinV-FITC and propidium iodide staining based flow cytometry analysis (reference value: 3.5%); format: functional
KB [8] = assay: Induction of apoptosis in human KB/HeLa cells overexpressing FKBP51 assessed as increase in early apoptotic cells incubated for 40 hrs by annexin V and propidium iodide based flow cytometry analysis; format: functional, cell-based
KB [9] = assay: Induction of apoptosis in human KB/HeLa cells overexpressing FKBP51 assessed as viable cells at 50 uM incubated for 40 hrs by AnnexinV-FITC and propidium iodide staining based flow cytometry analysis (reference value: 87.7%); format: functional; settings: read-out: Activity
KB [10] = assay: Induction of apoptosis in human KB/HeLa cells overexpressing FKBP51 assessed as necrotic cells at 12 uM incubated for 40 hrs by AnnexinV-FITC and propidium iodide staining based flow cytometry analysis (reference value: 5.4%); format: functional
KB [11] = assay: Induction of apoptosis in human KB/HeLa cells overexpressing FKBP51 assessed as viable cells at 25 uM incubated for 40 hrs by AnnexinV-FITC and propidium iodide staining based flow cytometry analysis (reference value: 87.7%); format: functional; settings: read-out: Activity
KB [12] = assay: Induction of apoptosis in human KB/HeLa cells overexpressing FKBP51 assessed as late apoptotic cells at 25 uM incubated for 40 hrs by AnnexinV-FITC and propidium iodide staining based flow cytometry analysis (reference value: 3.4%); format: functional
KB [13] = assay: Cytotoxicity against human KB/HeLa cells overexpressing FKBP51 assessed as induction of cell death by measuring hypodiploid cells at 1 uM incubated for 72 hrs by propidium iodide based flow cytometry analysis (reference value: 4.7%); format: functional
KB [14] = assay: Cytotoxicity against human KB/HeLa cells overexpressing FKBP51 assessed as induction of cell death by measuring hypodiploid cells at 60 uM incubated for 72 hrs by propidium iodide based flow cytometry analysis (reference value: 4.7%); format: functional
KB [15] = assay: Induction of apoptosis in human KB/HeLa cells overexpressing FKBP51 assessed as early apoptotic cells at 12 uM incubated for 40 hrs by AnnexinV-FITC and propidium iodide staining based flow cytometry analysis (reference value: 3.5%); format: functional
KB [16] = assay: Induction of apoptosis in human KB/HeLa cells overexpressing FKBP51 assessed as necrotic cells at 25 uM incubated for 40 hrs by AnnexinV-FITC and propidium iodide staining based flow cytometry analysis (reference value: 5.4%); format: functional
KB [17] = assay: Cytotoxicity against human KB/HeLa cells overexpressing FKBP51 assessed as induction of cell death incubated for 72 hrs by propidium iodide based flow cytometry analysis; format: functional
Method in brief: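 KB cells exposed to a range of compound doses for 72 h. 1×10^5 cells washed in PBS, then permeabilized in 0.1% sodium citrate, 0.1% Triton X-100 and 50 µg/mL propidium iodide for 30 min at 4°C in the dark. Nuclear DNA content read by flow cytometry on a log scale with debris gated out by forward scatter; % hypodiploid nuclei taken as dead cells. Four experiments, each in triplicate.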

KB [18] = assay: Induction of apoptosis in human KB/HeLa cells overexpressing FKBP51 assessed as necrotic cells at 50 uM incubated for 40 hrs by AnnexinV-FITC and propidium iodide staining based flow cytometry analysis (reference value: 5.4%); format: functional
HeLa = assay: Induction of apoptosis in human HeLa cells expressing low leves of FKBP51 at 50 uM incubated for 40 hrs by AnnexinV-FITC and propidium iodide staining based flow cytometry analysis; format: functional, cell-based
KB [19] = assay: Induction of apoptosis in human KB/HeLa cells overexpressing FKBP51 assessed as early apoptotic cells at 50 uM incubated for 40 hrs by AnnexinV-FITC and propidium iodide staining based flow cytometry analysis (reference value: 3.5%); format: functional
KB [20] = assay: Induction of apoptosis in human KB/HeLa cells overexpressing FKBP51 assessed as late apoptotic cells at 50 uM incubated for 40 hrs by AnnexinV-FITC and propidium iodide staining based flow cytometry analysis (reference value: 3.4%); format: functional
KB [21] = assay: Induction of apoptosis in human KB/HeLa cells overexpressing FKBP51 assessed as late apoptotic cells at 1 uM incubated for 40 hrs by AnnexinV-FITC and propidium iodide staining based flow cytometry analysis (reference value: 3.4%); format: functional
KB [22] = assay: Induction of apoptosis in human KB/HeLa cells overexpressing FKBP51 assessed as viable cells at 1 uM incubated for 40 hrs by AnnexinV-FITC and propidium iodide staining based flow cytometry analysis (reference value: 87.7%); format: functional; settings: read-out: Activity
KB [23] = assay: Induction of apoptosis in human KB/HeLa cells overexpressing FKBP51 assessed as necrotic cells at 1 uM incubated for 40 hrs by AnnexinV-FITC and propidium iodide staining based flow cytometry analysis (reference value: 5.4%); format: functional
KB [24] = assay: Induction of apoptosis in human KB/HeLa cells overexpressing FKBP51 assessed as early apoptotic cells at 1 uM incubated for 40 hrs by AnnexinV-FITC and propidium iodide staining based flow cytometry analysis (reference value: 3.5%); format: functional

With `COc1ccc(CCC(OC(=O)C2CCCCN2C(=O)[C@@H]2C[C@@H](O)[C@@H](O)[C@@H]3CCCC[C@H]32)c2cccc(OCCN3CCOCC3)c2)cc1OC` (single isomer, unassigned) the Activity (KB [1]) was 15.3%, the “inhibition (INH)” value [2] was “Not Active” and the Activity (KB [3]) was 6.6%. The Ki [4] was 280 nM, the Activity (KB [5]) was 11.6% and the viability at 12 µM (KB [6]) was 73.7%. For the same compound, the Activity (KB [7]) was 11.1%, the Activity (KB [8]) was “Dose-dependent effect” and the viability at 50 µM (KB [9]) was 58.9%. For the same compound, the Activity (KB [10]) was 9.6%, the viability at 25 µM (KB [11]) was 72.5% and the Activity (KB [12]) was 9.6%. The Activity (KB [13]) was 5.6%, the Activity (KB [14]) was 26.1% and the Activity (KB [15]) was 10.1%. The Activity (KB [16]) was 6.8%, the Activity (KB [17]) was “Dose-dependent effect” and the Activity (KB [18]) was 8.1%. The Activity (HeLa) was “Active”, the Activity (KB [19]) was 21.7% and the Activity (KB [20]) was 11.4%.

For `COc1ccc(CC[C@@H](OC(=O)[C@@H]2CCCCN2C(=O)[C@H](c2cc(OC)c(OC)c(OC)c2)C2CCCCC2)c2cccc(OCC(=O)O)c2)cc1OC`, the Activity (KB [21]) was 12.6%, the viability at 1 µM (KB [22]) was 65.1% and the Activity (KB [23]) was 2.1%. It also gave an Activity (KB [24]) of 20.2%.
